Measurements as given in ChEMBL document CHEMBL1131490, “1,4-Cyclohexanecarboxylates: potent and selective inhibitors of phosophodiesterase 4 for the treatment of asthma” (J Med Chem, 1998).

Experiments:
[1] = target: Phosphodiesterase 4 (Homo sapiens, UniProt P27815+Q08499+Q07343+Q08493); assay: Inhibition activity against human monocyte derived PDE4 catalytic activity (LPDE4); format: protein assay
[2] = system: Cavia porcellus; assay: Antigen-induced bronchoconstriction in guinea pigs after iv administration 10 min pre-treatment; format: functional; conditions: read-out: ID50 (the source's name)
In short: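 Anesthetized guinea pigs, compound given intravenously, with bronchoconstriction provoked by antigen challenge.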

[3] = system: Cavia porcellus; assay: Antigen-induced bronchoconstriction in guinea pigs after peroral administration 1 hour pre-treatment; format: functional; conditions: po, read-out: ID50 (the source's name)
[4] = system: Mus musculus; assay: Reversal of reserpine-induced hypothermia in the mouse on peroral administration; format: functional; conditions: po
[5] = The value for hypothermia against antigen provocation (po); conditions: in vivo
[6] = organism: Mus musculus; assay: Reversal of reserpine-induced hypothermia in the mouse; format: functional
[7] = organism: Mus musculus; assay: Inhibition of lipopolysaccharide (LPS)-induced TNF alpha generation in mouse; format: functional; conditions: read-out: ID50 (the source's name)
In short: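 Human monocytes adoptively transferred into mice, then LPS challenge. Compound dosed orally; human TNFα generation measured. ID50 taken from the mean response of three to eight animals.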

[8] = organism: Oryctolagus cuniculus; assay: Stimulation of acid secretion from rabbit parietal glands; format: functional
[9] = system: Canis familiaris; assay: Emetic effect in dogs by intravenous administration; format: functional; conditions: Canis lupus familiaris
[10] = organism: Homo sapiens; assay: (§1) Inhibition of lipopolysaccharide (LPS)-induced TNF alpha release by human monocytes; format: functional
[11] = organism: Canis familiaris; assay: Emetic effect in dogs; format: functional; conditions: Canis lupus familiaris
[12] = as §1; format: functional
[13] = organism: Mus musculus; assay: Reversal of reserpine-induced hypothermia in mouse by peroral dose; format: functional; conditions: po

SMILES	IC50 [1] [nM]	ED50 [2] [mg/kg]	also measured
COc1ccc(C2(C(N)=O)CCC(=O)CC2)cc1OC1CCCC1	320		
C#CC1(c2ccc(OC)c(OC3CCCC3)c2)CCC(=O)CC1	80		
COc1ccc(C2(C=O)CCC(=O)CC2)cc1OC1CCCC1	340		
COc1ccc(C2(C#N)CCC(=O)CC2)cc1OC1CCCC1	44		
COc1ccc(C2(C#N)CCC(c3nnn[nH]3)CC2)cc1OC1CCCC1 (stereo not given)	740		
COc1ccc([C@]2(C#N)CC[C@@H](C(=O)O)CC2)cc1OC1CCCC1 (stereo in doubt; 1) [CILOMILAST]		1.8	ED50 [6]: 2.3 mg/kg; ED50 [7]: 4.9 mg/kg; EC50 [8]: 800 nM; ED50 [9]: 4.6 mg/kg; IC50 [10]: 110 nM
COc1ccc([C@@H]2CNC(=O)C2)cc1OC1CCCC1 [(-)-ROLIPRAM]		0.2	ED50 [11]: 0.04 mg/kg; ED50 [3]: 2 mg/kg; ED50 [4]: 0.2 mg/kg; ED50 [7]: 5.1 mg/kg; EC50 [8]: 4 nM; IC50 [12]: 70 nM
COc1ccc([C@H]2CNC(=O)C2)cc1OC1CCCC1 [S-ROLIPRAM]		0.2	ED50 [3]: 2 mg/kg; ED50 [13]: > 10 mg/kg

Continued, in another order:

IC50 [1] [nM]	SMILES	ED50 [2] [mg/kg]	also measured
195	COc1ccc([C@@H]2CC(=O)N(Cc3ccc(N)cc3)C2)cc1OC1CCCC1	10	
1200	COc1ccc(C2CCC(C(=O)O)CC2)cc1OC1CCCC1 (stereo not given)		
120	COc1ccc(C2CCC(=O)CC2)cc1OC1CCCC1		
1200	COc1ccc(C2CCC(C(=O)O)C2)cc1OC1CCCC1 (stereo not given)	0.5	ED50 [3]: 3 mg/kg; ED50 [4]: 0.5 mg/kg; selectivity ratio [5]: 0.17
2500	COc1ccc(C2(CO)CCC(=O)CC2)cc1OC1CCCC1		
500	COc1ccc(C2CCC(=O)C2)cc1OC1CCCC1 (stereo not given)		
52	COc1ccc(C2CC(=O)N(Cc3ccc(N)cc3)C2)cc1OC1CCCC1 (stereo not given)	0.5	
1180	COc1ccc(C2(CF)CCC(=O)CC2)cc1OC1CCCC1		
